Experimental data as given in ChEMBL document CHEMBL1131136, “4-(beta-Arylvinyl)-3-(beta-arylvinylketo)-1-ethyl-4-piperidinols and related compounds: a novel class of cytotoxic and anticancer agents” (J Med Chem, 1998).

How the values were obtained:
Homo sapiens [1] = species on record: Homo sapiens; assay: Cytotoxicity evaluated against human tumor.; assay type: functional
Method in brief: (§1)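 NCI panel of about 55 human tumor cell lines covering leukemia, melanoma, non-small-cell lung, colon, CNS, ovarian, renal, prostate and breast cancers, with some compounds tested on small-cell lung instead of prostate and breast.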

P388 = assay: Cytotoxicity evaluated against P388 cells.; assay type: functional, cell-based; conditions: Mus musculus
L1210 = assay: Cytotoxicity evaluated against L1210 cells.; assay type: functional, cell-based; conditions: Mus musculus
Mus musculus [2] = assay: Optimal value of the percentage reduction of the median treated KM12 tumor weight compared to the median control tumor weight at the dose of 16.8 mg/kg; assay type: functional
Method in brief: (§2)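 The NCI Developmental Therapeutics Program passaged human tumor xenografts in athymic mice. % T/C is the optimal ratio of median treated to median control tumor weight. Tumor-growth delay (% ILS) was the increase in median days for treated tumors to reach a set size compared with controls.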

Mus musculus [3] = assay: Percentage increase in the median time in days for the COLO 205 treated tumor to reach a certain size compared to controls at the dose of 16.8 mg/kg; assay type: functional
Method in brief: (§3)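 Human tumor xenografts passaged in athymic mice, tested by the NCI Developmental Therapeutics Program. %ILS is the percentage increase in median days for treated tumors to reach a set size versus untreated controls.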

Mus musculus [4] = assay: Optimal value of the percentage reduction of the median treated CAKI-1 tumor weight compared to the median control tumor weight at the dose of 16.8 mg/kg; assay type: functional; method in brief: as §2
Mus musculus [5] = assay: Optimal value of the percentage reduction of the median treated COLO 205 tumor weight compared to the median control tumor weight at the dose of 16.8 mg/kg; assay type: functional; method in brief: as §2
Mus musculus [6] = assay: Percentage increase in the median time in days for the KM12 treated tumor to reach a certain size compared to controls at the dose of 25 mg/kg; assay type: functional; method in brief: as §3
Mus musculus [7] = assay: Percentage increase in the median time in days for the CAKI-1 treated tumor to reach a certain size compared to controls at the dose of 16.8 mg/kg; assay type: functional; method in brief: as §3
Homo sapiens [8] = species on record: Homo sapiens; assay: Cytotoxicity evaluated against human tumor; assay type: functional; method in brief: as §1
Mus musculus [9] = assay: Optimal value of the percentage reduction of the median treated NCI-H522 tumor weight compared to the median control tumor weight at the dose of 80 mg/kg; assay type: functional; method in brief: as §2
Mus musculus [10] = assay: Optimal value of the percentage reduction of the median treated COLO 205 tumor weight compared to the median control tumor weight at the dose of 200 mg/kg; assay type: functional; method in brief: as §2
Mus musculus [11] = assay: Percentage increase in the median time in days for the NCI-H522 treated tumor to reach a certain size compared to controls at the dose of 80 mg/kg; assay type: functional; method in brief: as §3
Mus musculus [12] = assay: Percentage increase in the median time in days for the COLO 205 treated tumor to reach a certain size compared to controls at the dose of 200 mg/kg; assay type: functional; method in brief: as §3
Mus musculus [13] = assay: Optimal value of the percentage reduction of the median treated SW-620 tumor weight compared to the median control tumor weight at the dose of 80 mg/kg; assay type: functional; method in brief: as §2
Mus musculus [14] = assay: Percentage increase in the median time in days for the SW-620 treated tumor to reach a certain size compared to controls at the dose of 80 mg/kg; assay type: functional; method in brief: as §3

Structure (SMILES) | IC50 (Homo sapiens [1]) [µM] | IC50 (P388) [µM] | IC50 (L1210) [µM] | other results
CC[N+]1(C)CC[C@@](O)(c2ccc(OC)cc2)[C@H](C(=O)c2ccc(OC)cc2)C1 (stereo partly drawn) | 10.2 | 0.98 |  | 
CC[N+]1(C)CC[C@@](O)(/C=C/c2ccc(C)cc2)[C@H](C(=O)/C=C/c2ccc(C)cc2)C1 (stereo partly drawn) |  | 0.62 | 13.8 | 
CC[N+]1(C)CC[C@@](O)(c2ccc(C)cc2)[C@H](C(=O)c2ccc(C)cc2)C1 (stereo partly drawn) | 50.1 | 2.1 |  | 
CC[N+]1(C)CC[C@@](O)(c2ccc(Cl)c(Cl)c2)[C@H](C(=O)c2ccc(Cl)c(Cl)c2)C1 (stereo partly drawn) | 9.54 | 2.3 | 33.6 | 
CC[N+]1(C)CC[C@@](O)(c2ccc(Cl)cc2)[C@H](C(=O)c2ccc(Cl)cc2)C1 (stereo partly drawn) | 12.9 | 1.5 |  | 
CC[N+]1(C)CC[C@@](O)(c2ccccc2)[C@H](C(=O)c2ccccc2)C1 (stereo partly drawn) |  | 1.3 |  | 
CC[N+]1(C)CC[C@@](O)(/C=C/c2ccccc2)[C@H](C(=O)/C=C/c2ccccc2)C1.[Br-] (stereo partly drawn) | 8.31 | 2.27 |  | T/C (Mus musculus [2]): 45%; ILS at 16.8 mg/kg (Mus musculus [3]): 14%; T/C (Mus musculus [4]): 43%; T/C (Mus musculus [5]): 20%; ILS at 25 mg/kg (Mus musculus [6]): 5%; ILS at 16.8 mg/kg (Mus musculus [7]): 6%
CC[N+]1(C)CC[C@@](O)(/C=C/c2ccc(Cl)c(Cl)c2)[C@H](C(=O)/C=C/c2ccc(Cl)c(Cl)c2)C1 (stereo partly drawn) | 2.19 | 0.64 | 21.4 | 
CCN1CC[C@@](O)(/C=C/c2ccc(Cl)c(Cl)c2)[C@H](C(=O)/C=C/c2ccc(Cl)c(Cl)c2)C1 | 0.38 | 0.4 |  | 
CCN(CC)CC(C)(C)C(=O)/C=C/c1ccc(Cl)cc1 |  | 2.2 | 6.39 | 
O=C(CCN1CCN(CCC(=O)c2ccccc2)CC1)c1ccccc1 |  | 2.84 | 9.71 | 
CCN1CC[C@@](O)(/C=C/c2ccccc2)[C@H](C(=O)/C=C/c2ccccc2)C1 | 2.75 | 1.4 | 5.3 | 
CCN1CC[C@@](O)(/C=C/c2ccccc2C)[C@H](C(=O)/C=C/c2ccccc2C)C1 | 2.46 | 1.89 | 12.6 | 
CCN(CC)CCC(=O)c1ccc(C)cc1 | 26.3 | 2.2 | 21.5 | 
CCN1CC[C@@](O)(c2ccc(Cl)c(Cl)c2)[C@H](C(=O)c2ccc(Cl)c(Cl)c2)C1 | 16.6 | 3.11 |  | 
CCN(CC)CCC(=O)/C=C/c1ccc(C)cc1 |  | 1.1 | 52.9 | 
CCN1CC[C@@](O)(c2ccc(Cl)cc2)[C@H](C(=O)c2ccc(Cl)cc2)C1 | 83.2 | 5.14 | 15.7 | 
CCN(CC)CCC(=O)/C=C/c1ccc(Cl)c(Cl)c1 | 3.8 | 0.39 | 61.2 | 

Structure (SMILES) | IC50 (Homo sapiens [1]) [µM] | IC50 (P388) [µM] | IC50 (L1210) [µM] | other results
CCN1CC[C@@](O)(/C=C/c2ccc(OC)cc2)[C@H](C(=O)/C=C/c2ccc(OC)cc2)C1 |  | 5 | 25.6 | IC50 (Homo sapiens [8]): 8.31 µM
CCN1CC[C@@](O)(/C=C/c2ccc(C)cc2)[C@H](C(=O)/C=C/c2ccc(C)cc2)C1.Cl | 5.01 | 2.1 | 6.08 | T/C (Mus musculus [9]): 23%; T/C (Mus musculus [10]): 57%; ILS at 80 mg/kg (Mus musculus [11]): -2%; ILS at 200 mg/kg (Mus musculus [12]): 28%; T/C (Mus musculus [13]): 32%; ILS at 80 mg/kg (Mus musculus [14]): 9%
CCN(CC)CCC(=O)c1ccc(Cl)cc1 |  | 3.2 | 36.9 | 
CCN(CC)CCC(=O)/C=C/c1ccccc1 | 9.77 | 1.7 | 25.7 | 
CCN(CC)CCC(=O)c1ccc(Cl)c(Cl)c1 | 32.4 | 0.31 | 36.4 | 
CCN(CC)CCC(=O)/C=C/c1ccc(Cl)cc1 |  | 0.3 | 41 | 
CCN1CC[C@@](O)(c2ccc(OC)cc2)[C@H](C(=O)c2ccc(OC)cc2)C1 | 19.5 | 4.17 | 13.5 | 
CCN1CC[C@@](O)(c2ccc(C)cc2)[C@H](C(=O)c2ccc(C)cc2)C1 | 25.1 | 8.6 | 38.2 | 
CCN(CC)CCC(=O)c1ccccc1 | 25.1 | 2.6 | 20.3 | 
CCN1CC[C@@](O)(c2ccc(O)cc2)[C@H](C(=O)c2ccc(O)cc2)C1 | 20.9 | 1.4 | 9.75 | 
CCN(CC)CCC(=O)c1ccc(OC)cc1 |  | 1.6 | 43.8 | 
CCN1CC[C@@](O)(/C=C/c2ccc(C)cc2C)[C@H](C(=O)/C=C/c2ccc(C)cc2C)C1 |  | 2.59 | 20.9 | 
CCN(CC)CCC(=O)/C=C/c1ccc(OC)cc1 |  | 0.67 | 44.3 | 
O=C(/C=C/c1ccccc1)CCN1CCN(CCC(=O)/C=C/c2ccccc2)CC1 | 12 | 0.62 | 5.78 | 
CCN1CC[C@@](O)(c2ccccc2)[C@H](C(=O)c2ccccc2)C1 | 30.2 | 1.07 | 20.1 | 
CCN1CC[C@@](O)(/C=C/c2ccc(Cl)cc2)[C@H](C(=O)/C=C/c2ccc(Cl)cc2)C1 | 25.7 | 1.1 | 6.96 | 
N[C@@H](Cc1ccc(N(CCCl)CCCl)cc1)C(=O)O | 26.3 |  |  | 
